From ChEMBL document CHEMBL1136156, “A specific anti-Helicobacter pylori agent NE2001: synthesis and its effect on the growth of H. pylori” (2003) come the findings set out here.

Values after ≈ are worked out from the molar mass of the structure shown.

Format in all cases: functional
The test system of one test is Staphylococcus aureus. As to the kind of experiment: Antibacterial activity against Staphylococcus aureus 209P JC was determined. Summed up: (§1)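 Agar dilution MIC on Mueller–Hinton agar for reference strains of other species. Compounds were dissolved in DMSO and serially diluted two-fold. Strains were stored at -80 °C before testing. MIC was taken as the minimum concentration completely inhibiting growth.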

Another test relates to Escherichia coli. Kind of test: Antibacterial activity against Escherichia coli K-12 was determined. Summed up: as §1
Test [1] deals with Helicobacter pylori. As to the kind of experiment: Antibacterial activity against Helicobacter pylori ATCC 43504 was determined. The method in brief: (§2)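 Agar dilution MIC on Columbia agar with 7% defibrinated sheep blood. Compounds were dissolved in DMSO and serially diluted two-fold. Inoculum was grown 24 h at 37 °C in Brucella broth with 5% fetal bovine serum under microaerophilic gas (5% O2, 10% CO2, 85% N2) and adjusted to about 10^8 CFU/mL, then streaked onto ~2 cm squares. Plates were incubated microaerophilically for 3 days at 37 °C. MIC was the lowest concentration giving complete growth inhibition.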

A further test has as its system Morganella morganii. As to the kind of experiment: Antibacterial activity against Morganella morganii was determined. Summed up: as §1
Test [2] deals with Helicobacter pylori. As to the kind of experiment: Antibacterial activity against Helicobacter pylori HP0019 was determined. Summed up:
as §2

Test [3] deals with Helicobacter pylori. Kind of test: Antibacterial activity against Helicobacter pylori HP004 was determined. The method in brief:
(§3)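 Agar dilution MIC on Columbia agar with 7% defibrinated sheep blood. Compounds dissolved in DMSO and serially diluted twofold. Inoculum was H. pylori grown 24 h at 37 °C in Brucella broth with 5% fetal bovine serum under microaerophilic gas (5% O2, 10% CO2, 85% N2), adjusted to about 10^8 CFU/mL and streaked by loop. Plates were incubated microaerophilically for 3 days at 37 °C. MIC taken as the lowest concentration giving complete growth inhibition.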

A further test relates to Klebsiella pneumoniae. Kind of test: Antibacterial activity against Klebsiella pneumoniae was determined. Summed up:
as §1

Test [4] deals with Helicobacter pylori. Kind of test: Antibacterial activity against Helicobacter pylori HP0017 was determined. Summed up:
as §2

The subject of another test is Enterococcus faecalis. Kind of test: Antibacterial activity against Enterococcus faecalis was determined. Summed up: as §1
In test [5] the test system is Helicobacter pylori. Kind of test: Antibacterial activity against Helicobacter pylori HP021 was determined. Summed up:
as §2

Test [6] has as its system Helicobacter pylori. As to the kind of experiment: Antibacterial activity against Helicobacter pylori HP008 was determined. The method in brief: as §2
In test [7] the test system is Staphylococcus epidermidis. Kind of test: Antibacterial activity against Staphylococcus epidermidis was determined. The method in brief: as §1
The test system of test [8] is Helicobacter pylori. Kind of test: Antibacterial activity against Helicobacter pylori HP022 was determined. The method in brief: as §2
Test [9] concerns Helicobacter pylori. As to the kind of experiment: Antibacterial activity against Helicobacter pylori HP0018 was determined. The method in brief: as §3
The test system of test [10] is Helicobacter pylori. As to the kind of experiment: Antibacterial activity against Helicobacter pylori HP020 was determined. The method in brief:
as §3

Test [11] relates to Helicobacter pylori. Kind of test: Antibacterial activity against Helicobacter pylori HP003 was determined. The method in brief:
as §2

The test system of test [12] is Helicobacter pylori. As to the kind of experiment: Antibacterial activity against Helicobacter pylori HP007 was determined. Summed up:
as §2

In test [13] the test system is Helicobacter pylori. As to the kind of experiment: Antibacterial activity against Helicobacter pylori HP001 was determined. The method in brief: as §2
In test [14] the test system is Helicobacter pylori. Kind of test: Antibacterial activity against Helicobacter pylori HP0016 was determined. The method in brief:
as §2

For the molecule `NCc1ccc(C(=O)O)cc1` [AMINOMETHYLBENZOIC ACID], the MIC against Staphylococcus aureus, with Escherichia coli and against Helicobacter pylori [1] was more than 64 µg/mL each time.
As to `Cc1ncc([N+](=O)[O-])n1CCO` [METRONIDAZOLE], the MIC (in general, the smallest concentration in the dilution series that meets the test's criterion for growth inhibition) in the test on Morganella morganii is more than 100 µg/mL; in the test on Helicobacter pylori [2] it was 32 µg/mL (≈ 187 µM); against Helicobacter pylori [3] it was 8 µg/mL (≈ 46.7 µM); against Klebsiella pneumoniae it was more than 100 µg/mL; against Helicobacter pylori [4], 64 µg/mL (≈ 374 µM); against Staphylococcus aureus it was more than 100 µg/mL. Further, the minimal inhibitory concentration (MIC) was more than 100 µg/mL in the test with Enterococcus faecalis; 32 µg/mL (≈ 187 µM) in the test with Helicobacter pylori [5]; 32 µg/mL (≈ 187 µM) against Helicobacter pylori [6]; more than 100 µg/mL in test [7]; 16 µg/mL (≈ 93.5 µM) against Helicobacter pylori [8]; more than 100 µg/mL in the test with Escherichia coli. Moreover, the MIC in the test on Helicobacter pylori [9] amounted to 8 µg/mL (≈ 46.7 µM); in the test on Helicobacter pylori [10], 128 µg/mL (≈ 748 µM); in the test with Helicobacter pylori [11], 2 µg/mL (≈ 11.7 µM); against Helicobacter pylori [1] it was 64 µg/mL (≈ 374 µM); in the test with Helicobacter pylori [12], 16 µg/mL (≈ 93.5 µM); in the test with Helicobacter pylori [13] it was 4 µg/mL (≈ 23.4 µM). The same molecule had a minimal inhibitory concentration (MIC) in the test on Helicobacter pylori [14] of 32 µg/mL (≈ 187 µM).
Take `Cl.N=C(N)NCc1ccc(C(=O)Nc2ccccc2)cc1`: the minimum inhibitory concentration (MIC) against Staphylococcus aureus, against Escherichia coli and in the test on Helicobacter pylori [1] was more than 64 µg/mL each time.
With `Cc1ccc(COC(=O)c2ccc(-c3ccc(OC(=O)c4ccc(CN=C(N)N)cc4)cc3)cc2)cc1.Cl`, the MIC in the test on Morganella morganii was more than 64 µg/mL; against Helicobacter pylori [2] it was 1.6 µg/mL; in the test on Helicobacter pylori [3] it was 0.8 µg/mL; with Klebsiella pneumoniae it was more than 64 µg/mL; in the test on Helicobacter pylori [4] it was 1.6 µg/mL; in the test on Staphylococcus aureus it was more than 64 µg/mL. Also, the minimum inhibitory concentration (MIC) against Enterococcus faecalis is more than 64 µg/mL; in the test on Helicobacter pylori [5] it was 0.8 µg/mL; with Helicobacter pylori [6], 0.8 µg/mL; in [7], more than 64 µg/mL; in the test on Helicobacter pylori [8], 0.8 µg/mL; against Escherichia coli, more than 64 µg/mL. Also, the minimal inhibitory concentration (MIC) was determined as 0.4 µg/mL in the test on Helicobacter pylori [9]; 0.8 µg/mL in the test with Helicobacter pylori [10]; 0.8 µg/mL in the test with Helicobacter pylori [11]; 0.8 µg/mL against Helicobacter pylori [1]; 0.8 µg/mL with Helicobacter pylori [12]; 0.4 µg/mL with Helicobacter pylori [13]. The molecule also had an MIC in the test on Helicobacter pylori [14] of 0.8 µg/mL.
`COC(=O)c1ccc(-c2ccc(O)cc2)cc1`: the MIC against Staphylococcus aureus, with Escherichia coli and with Helicobacter pylori [1] was more than 64 µg/mL throughout.
With `Cc1ccc(CO)cc1`, the MIC with Staphylococcus aureus, against Escherichia coli and in the test with Helicobacter pylori [1] was more than 64 µg/mL in each case.
On to `Cl.N=C(N)NCc1ccc(C(=O)O)cc1`, for which the MIC with Staphylococcus aureus, against Escherichia coli and against Helicobacter pylori [1] was more than 64 µg/mL each time.
As for `Cl.N=C(N)NCc1ccc(C(=O)Oc2ccccc2)cc1`, the MIC against Staphylococcus aureus is more than 64 µg/mL; in the test on Escherichia coli, more than 64 µg/mL; in the test with Helicobacter pylori [1], 16 µg/mL.
With `Cc1ccc(COC(=O)c2ccc(-c3ccc(O)cc3)cc2)cc1`, the MIC is more than 64 µg/mL against Staphylococcus aureus, more than 64 µg/mL against Escherichia coli and 8 µg/mL (≈ 25.1 µM) in the test on Helicobacter pylori [1].
As to `O=C(O)c1ccc(-c2ccc(O)cc2)cc1`, the minimum inhibitory concentration (MIC) with Staphylococcus aureus, in the test with Escherichia coli and with Helicobacter pylori [1] was more than 64 µg/mL in each case.
With `CC1(C)S[C@@H]2[C@H](NC(=O)[C@H](N)c3ccc(O)cc3)C(=O)N2[C@H]1C(=O)O` [AMOXICILLIN], the MIC was more than 100 µg/mL with Morganella morganii; 0.05 µg/mL (≈ 0.137 µM) with Helicobacter pylori [2]; 0.05 µg/mL (≈ 0.137 µM) in the test with Helicobacter pylori [3]; 50 µg/mL (≈ 137 µM) against Klebsiella pneumoniae; 0.025 µg/mL (≈ 0.0684 µM) against Helicobacter pylori [4]; 0.2 µg/mL (≈ 0.547 µM) in the test with Staphylococcus aureus. For the same molecule, the MIC in the test with Enterococcus faecalis is 0.78 µg/mL (≈ 2.13 µM); in the test on Helicobacter pylori [5], 0.025 µg/mL (≈ 0.0684 µM); against Helicobacter pylori [6] it was 0.05 µg/mL (≈ 0.137 µM); in test [7], 0.78 µg/mL (≈ 2.13 µM); in the test with Helicobacter pylori [8], 0.025 µg/mL (≈ 0.0684 µM); against Escherichia coli it was 1.6 µg/mL (≈ 4.38 µM). In addition, the minimal inhibitory concentration (MIC) against Helicobacter pylori [9] is 0.05 µg/mL (≈ 0.137 µM); in the test on Helicobacter pylori [10] it was 0.05 µg/mL (≈ 0.137 µM); in the test with Helicobacter pylori [11], 0.05 µg/mL (≈ 0.137 µM); with Helicobacter pylori [1], 0.05 µg/mL (≈ 0.137 µM); with Helicobacter pylori [12], 0.05 µg/mL (≈ 0.137 µM); in the test on Helicobacter pylori [13], 0.025 µg/mL (≈ 0.0684 µM). The MIC in the test with Helicobacter pylori [14] was 0.05 µg/mL (≈ 0.137 µM).
